From article PMC4872822 (Journal of medicinal chemistry, 2015)
Each block holds one molecule with its values, some of them ahead of it.

Tests used:
h-15-LOX-1 = molecular target: T1, h-15-LOX-1 (Homo sapiens, UniProt P16050); experiment: Human 15-LOX-1 screening UV assay; type: biochemical; details: for h-15-LOX-1 inhibition (result in words): SAR comparison, Figure 3, up to 50 μM
T1 sequence (P16050 1-662): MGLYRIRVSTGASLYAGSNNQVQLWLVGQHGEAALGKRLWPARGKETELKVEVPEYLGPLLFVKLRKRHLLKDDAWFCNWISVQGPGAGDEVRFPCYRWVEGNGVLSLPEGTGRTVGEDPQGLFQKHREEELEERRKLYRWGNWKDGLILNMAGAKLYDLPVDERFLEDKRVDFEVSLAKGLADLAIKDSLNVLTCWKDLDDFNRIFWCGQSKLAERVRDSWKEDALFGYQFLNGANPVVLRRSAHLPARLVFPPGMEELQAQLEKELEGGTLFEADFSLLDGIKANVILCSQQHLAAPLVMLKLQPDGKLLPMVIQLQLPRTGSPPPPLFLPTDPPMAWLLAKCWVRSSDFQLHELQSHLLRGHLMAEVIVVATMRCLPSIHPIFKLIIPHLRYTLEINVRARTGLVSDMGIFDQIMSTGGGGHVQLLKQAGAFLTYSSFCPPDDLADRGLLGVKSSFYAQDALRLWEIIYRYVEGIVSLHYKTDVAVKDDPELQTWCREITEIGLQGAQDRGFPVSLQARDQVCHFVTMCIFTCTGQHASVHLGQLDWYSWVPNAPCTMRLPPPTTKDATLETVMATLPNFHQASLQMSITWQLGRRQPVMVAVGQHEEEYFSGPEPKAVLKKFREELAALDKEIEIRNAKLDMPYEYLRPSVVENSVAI

interleukin-12 (IL-12) = details: after stimulation with LPS; cited from earlier work
[1] = test system: interleukin expression in RAW 264.7 cells; experiment: Gene expression by RT-qPCR in LPS/IFNγ-stimulated RAW 264.7 cells; type: cell-based, murine; details: RAW 264.7, 20 h with 10 μM linoleic acid, LPS/IFNγ last 4 h
How it was run: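 Murine macrophages (passage 7–16) in DMEM-GlutaMAX with 10% heat-inactivated FBS, extra 2 mM GlutaMAX and penicillin/streptomycin at 37 °C, 5% CO2, seeded at 20,000 cells/cm2 one day before. Test compound 1–500 nM (final) with 10 μM linoleic acid for 20 h; 10 ng/ml LPS and IFNγ for the last 4 h. Cells were DPBS-washed and total RNA isolated for RT-qPCR. Results are fold change versus the LPS/IFNγ/linoleic acid control.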

[2] = test system: interleukin expression in precision-cut lung slices (PCLS); experiment: Gene expression by RT-qPCR in LPS/IFNγ-stimulated precision-cut lung slices; type: cell-based, mouse; details: 20 h with 10 μM linoleic acid, LPS/IFNγ last 4 h
[3] = test system: precision-cut lung slices (PCLS); details: LDH release, 1-500 nM with 10 μM linoleic acid for 20 h

h-15-LOX-1 inhibition (result in words) (h-15-LOX-1): inactive
Compound: O=Cc1c[nH]c2cc(Cl)ccc12 [Compound 5]

inhibition at 50 µM (h-15-LOX-1; read-out: inhibition of the enzyme activity at 50 μM): < 50%
Compound: CCOC(=O)c1c(C=O)c2ccc(Cl)cc2n1C [Compound 3, Ethyl 6-chloro-3-formyl-1-methyl-1H-indole-2-carboxylate]

Compound: c1ccc2c(c1)SCc1c-2[nH]c2ccccc12 [PD-146176]
effect on interleukin-12 (IL-12) (interleukin-12 (IL-12)): downregulation of interleukin-12 (IL-12)

Compound: CCOC(=O)c1[nH]c2cc(Cl)ccc2c1C(=O)C[C@@H](C)CCCC(C)C [Compound 14d, (S)-ethyl 6-chloro-3-(3,7-dimethyloctanoyl)-1H-indole-2-carboxylate]
IL-1β gene expression [1]: did not change
IL-6 gene expression [1]: did not change
IL-12 gene expression [1]: did not change
IL-1β gene expression [2]: small but significant downregulation
IL-6 gene expression [2]: small but significant downregulation
IL-10 gene expression [2]: upregulated
IL-12 gene expression [2]: remained unchanged
concentration not affecting PCLS viability [3]: ≤ 500 nM

h-15-LOX-1 inhibition (result in words) (h-15-LOX-1): inactive
Compound: CC(C)(C)OC(=O)c1cc2ccc(Cl)cc2[nH]1 [Compound 8, tert-butyl 6-chloro-1H-indole-2-carboxylate]

h-15-LOX-1 inhibition (result in words) (h-15-LOX-1): inactive
Compound: O=Cc1c(Cl)[nH]c2cc(Cl)ccc12 [Compound 4]

h-15-LOX-1 inhibition (result in words) (h-15-LOX-1): inactive
Compound: O=Cc1c(C(=O)O)[nH]c2cc(Cl)ccc12 [Compound 7, 6-chloro-3-formyl-1H-indole-2-carboxylic acid]
